Read-outs that look alike come from different tables or passages of the source.
Columns and labels:
Type in all cases: cell-based, human
[1] = system: SNU80 thyroid cancer cells; assay: MTT cell growth inhibition assay, SNU80; conditions: read-out: IC50 values, SNU80
How it was run: (§1)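 MTT assay: cells seeded at 1 × 10^5/well and allowed to adhere 24 h (37°C, 5% CO2). Compound was diluted from DMSO:water (1:3) stock into incomplete medium; finals 300–0.07 μM for 24 h. After a PBS rinse, cells got MTT (5 mg/ml) for 3 h; formazan dissolved in DMSO; A540 read. % viability = OD sample/OD control ×100. IC50 from dose-response curve fitting. Three independent duplicate sets; untreated and cisplatin controls.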

T98G brain cancer cells = assay: MTT cell growth inhibition assay, T98G; conditions: read-out: IC50 values, T98G
How it was run: as §1

[2] = system: KB head and neck cancer cells; assay: MTT cell growth inhibition assay, KB; conditions: read-out: IC50 values, KB
How it was run: as §1

T98G cells = assay: Cellular uptake by fluorescence detection; conditions: 1–4 μM
How it was run: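 T98G cells in 96-well plates were allowed to adhere for 12 h, then exposed to 1–4 μM at 37°C in complete medium. After a PBS wash and medium replacement, cell-associated fluorescence was read on a plate reader (ex 330, em 485 nm). Free ligand served as the positive control. Microscopy: cells on glass slides, 2 μM overnight, ex 340–380 / barrier 435–485 filters.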

[3] = system: HEK293 non-cancerous cells; assay: MTT cell growth inhibition assay, HEK293; conditions: read-out: IC50 values, HEK293
How it was run: as §1

Row | Structure (SMILES) | IC50 ([1]; Homo sapiens, 24 h) [µM] | IC50 (T98G brain cancer cells; Homo sapiens, T98G, 24 h) [µM] | IC50 ([2]; Homo sapiens, 24 h) [µM] | cellular uptake: fluorescence detected in cells (T98G cells) | IC50 ([3]; Homo sapiens, HEK293, 24 h) [µM] | IC50 ([1]; SNU80 thyroid cancer cells, MTT, 24 h treatment) [µM] | IC50 (T98G brain cancer cells; T98G brain cancer cells, MTT, 24 h treatment) [µM] | IC50 ([2]; KB head and neck cancer cells, MTT, 24 h treatment) [µM] | IC50 ([3]; HEK293 non-cancerous cells, MTT, 24 h treatment) [µM]
1 | O=C(Nc1ccc(C#Cc2ccncc2)cc1)c1cccc(C(=O)Nc2ccc(C#Cc3ccncc3)cc2)n1 [Complex 1, N,N′-bis(4-(pyridin-4-ylethynyl)phenyl)pyridine-2,6-dicarboxamide] | 107 | 144 | 125 | very weak fluorescence | 157 | – | – | – | –
2 | N.N.[Cl][Pt][Cl] [cisplatin, reference compound] | – | – | – | – | – | 49.3 | 69.6 | 72.6 | 17.3
